Measurements as given in ChEMBL document CHEMBL3044867, “Antifungal activity of glyceollins isolated from soybean elicited with Aspergillus sojae” (2010).
≈ marks a conversion by molar mass, not a printed value.

Key:
[1] = tested on: Fusarium oxysporum; experiment: Inhibition of spore germination of Fusarium oxysporum KACC 41083 at 100 to 500 ug/mL; format: functional
In short: (§1)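 Glyceollins were tested at 10, 25, 50, 100, 250 and 500 μg/mL against a 1% DMSO control, with spore suspension at 1.0 × 10^8 spores/mL. 100 μL aliquots went on glass slides in triplicate and were kept in a moist chamber at 25 C for 24 h. Slides were fixed in lactophenol-cotton blue, about 200 spores were counted for germ tubes, and germination was expressed relative to control.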

[2] = tested on: Fusarium oxysporum; experiment: Inhibition of spore germination of Fusarium oxysporum KACC 41083; format: functional, organism-based; in short: as §1
[3] = tested on: Sclerotinia sclerotiorum; experiment: Antifungal activity against Sclerotinia sclerotiorum KACC 41065 measured 2 to 4 days post dose by two-fold dilution method; format: functional
In short: (§2)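 Two-fold dilution MIC in potato dextrose broth tubes. The DMSO-dissolved sample was serially diluted to final 10, 25, 50, 100, 250, 500 and 750 μg/mL, then inoculated with 10 μL spore suspension (1 × 10^8 spores/mL, from 10-day cultures). Tubes were incubated 2-4 days at 28 C; the control tube held spores only. MIC was the lowest concentration with no visible growth.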

[4] = tested on: Fusarium oxysporum; experiment: Antifungal activity against Fusarium oxysporum KACC 41083 measured 2 to 4 days post dose by two-fold dilution method; format: functional; in short: as §2
[5] = tested on: Fusarium oxysporum; experiment: Antifungal activity against Fusarium oxysporum KACC 41083 assessed as inhibition of radial growth at 0.2 mg/disk incubated for 4 to 6 days by disk diffusion method; format: functional
In short: (§3)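 Disk diffusion on PDA in 9 cm dishes. Sample in DMSO at 40 mg/mL; paper disks loaded with 5 or 15 μL, dried, and set equidistantly. A 6 mm agar plug of the pathogen was placed upside down in the centre. Plates were incubated at 25 C for 4-6 days, until solvent-control growth reached the edge. % inhibition = radial growth versus control; triplicate plates; mean ± SD of three experiments.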

[6] = tested on: Phytophthora capsici; experiment: Inhibition of spore germination of Phytophthora capsici KACC 40157 at 100 ug/mL measured 2 hr post dose; format: functional; settings: KACC 40157, 2 h
[7] = tested on: Botrytis cinerea; experiment: Antifungal activity against Botryotinia fuckeliana KACC 40573 assessed as inhibition of radial growth at 0.6 mg/disk incubated for 4 to 6 days by disk diffusion method; format: functional; in short: as §3
[8] = tested on: Phytophthora capsici; experiment: Inhibition of spore germination of Phytophthora capsici KACC 40157 at 25 to 100 ug/mL; format: functional, organism-based; settings: TDE = time-dependent effect
[9] = tested on: Fusarium oxysporum; experiment: Antifungal activity against Fusarium oxysporum KACC 41083 assessed as inhibition of radial growth at 0.6 mg/disk incubated for 4 to 6 days by disk diffusion method; format: functional; in short: as §3
[10] = tested on: Phytophthora capsici; experiment: Inhibition of spore germination of Phytophthora capsici KACC 40157 at 25 ug/mL measured 4 hr post dose; format: functional; settings: KACC 40157, 4 h
[11] = tested on: Phytophthora capsici; experiment: Inhibition of spore germination of Phytophthora capsici KACC 40157 at 250 ug/mL; format: functional; in short: as §1
[12] = tested on: Sclerotinia sclerotiorum; experiment: Antifungal activity against Sclerotinia sclerotiorum KACC 41065 assessed as inhibition of radial growth at 0.2 mg/disk incubated for 4 to 6 days by disk diffusion method; format: functional; in short: as §3
[13] = tested on: Botrytis cinerea; experiment: Antifungal activity against Botryotinia fuckeliana KACC 40573 measured 2 to 4 days post dose by two fold dilution method; format: functional; in short: as §2
[14] = tested on: Sclerotinia sclerotiorum; experiment: Inhibition of spore germination of Sclerotinia sclerotiorum KACC 41065 at 500 ug/mL; format: functional; in short: as §1
[15] = tested on: Sclerotinia sclerotiorum; experiment: Inhibition of spore germination of Sclerotinia sclerotiorum KACC 41065; format: functional, organism-based; in short: as §1
[16] = tested on: Botrytis cinerea; experiment: Inhibition of spore germination of Botryotinia fuckeliana KACC 40573; format: functional, organism-based; in short: as §1
[17] = tested on: Phytophthora capsici; experiment: Antifungal activity against Phytophthora capsici KACC 40157 assessed as inhibition of radial growth at 0.6 mg/disk incubated for 4 to 6 days by disk diffusion method; format: functional; in short: as §3
[18] = tested on: Phytophthora capsici; experiment: Inhibition of spore germination of Phytophthora capsici KACC 40157; format: functional, organism-based; in short: as §1
[19] = tested on: Botrytis cinerea; experiment: Inhibition of spore germination of Botryotinia fuckeliana KACC 40573 at 100 to 500 ug/mL; format: functional; in short: as §1
[20] = tested on: Phytophthora capsici; experiment: Antifungal activity against Phytophthora capsici KACC 40157 measured 2 to 4 days post dose by two fold dilution method; format: functional; in short: as §2
[21] = tested on: Phytophthora capsici; experiment: Inhibition of spore germination of Phytophthora capsici KACC 40157 at 100 ug/mL; format: functional
[22] = tested on: Botrytis cinerea; experiment: Antifungal activity against Botryotinia fuckeliana KACC 40573 assessed as inhibition of radial growth at 0.2 mg/disk incubated for 4 to 6 days by disk diffusion method; format: functional; in short: as §3
[23] = tested on: Phytophthora capsici; experiment: Inhibition of spore germination of Phytophthora capsici KACC 40157 at 100 ug/mL measured 3 hr post dose; format: functional; settings: KACC 40157, 3 h
[24] = tested on: Phytophthora capsici; experiment: Antifungal activity against Phytophthora capsici KACC 40157 assessed as inhibition of radial growth at 0.2 mg/disk incubated for 4 to 6 days by disk diffusion method; format: functional; in short: as §3
[25] = tested on: Sclerotinia sclerotiorum; experiment: Antifungal activity against Sclerotinia sclerotiorum KACC 41065 assessed as inhibition of radial growth at 0.6 mg/disk incubated for 4 to 6 days by disk diffusion method; format: functional; in short: as §3

Row | SMILES | inhibition (INH) [1] [%] | inhibition [2] | MIC [3] [µg/mL] | MIC [4] [µg/mL] | inhibition (INH) [5] [%] | inhibition at 100 µg/mL [6] [%] | inhibition (INH) [7] [%] | inhibition [8] | inhibition (INH) [9] [%] | inhibition at 25 µg/mL [10] [%] | inhibition at 250 µg/mL [11] [%] | inhibition (INH) [12] [%] | MIC [13] [µg/mL] | inhibition at 500 µg/mL [14] [%] | inhibition [15] | inhibition [16] | inhibition (INH) [17] [%] | inhibition [18] | inhibition (INH) [19] [%] | MIC [20] [µg/mL] | also measured
1 | C=C(C)[C@@H]1Cc2cc3c(cc2O1)OC[C@@]1(O)c2ccc(O)cc2O[C@@H]31 [GLYCEOLLIN III] | 40 | Dose-dependent effect | 50 (≈ 148 µM) | 250 (≈ 739 µM) | 27.4 | 95 | 22.1 | tde | 40.1 | 50 | 100 | 48.2 | 750 (≈ 2220 µM) | 100 | Dose-dependent effect | Dose-dependent effect | 40.5 | Dose-dependent effect | 40 | 25 (≈ 73.9 µM) | inhibition at 100 µg/mL [21]: 100%; inhibition (INH) [22]: 10.9%; inhibition at 100 µg/mL [23]: 100%; inhibition (INH) [24]: 37.5%; inhibition (INH) [25]: 61%
2 | CC1(C)C=Cc2cc3c(cc2O1)OC[C@@]1(O)c2ccc(O)cc2O[C@@H]31 [GLYCEOLLIN II] | 40 | Dose-dependent effect | 50 (≈ 148 µM) | 250 (≈ 739 µM) | 27.4 | 95 | 22.1 | tde | 40.1 | 50 | 100 | 48.2 | 750 (≈ 2220 µM) | 100 | Dose-dependent effect | Dose-dependent effect | 40.5 | Dose-dependent effect | 40 | 25 (≈ 73.9 µM) | inhibition at 100 µg/mL [21]: 100%; inhibition (INH) [22]: 10.9%; inhibition at 100 µg/mL [23]: 100%; inhibition (INH) [24]: 37.5%; inhibition (INH) [25]: 61%
3 | CC1(C)C=Cc2c(ccc3c2OC[C@@]2(O)c4ccc(O)cc4O[C@@H]32)O1 [GLYCEOLLIN I] | 40 | Dose-dependent effect | 50 (≈ 148 µM) | 250 (≈ 739 µM) | 27.4 | 95 | 22.1 | tde | 40.1 | 50 | 100 | 48.2 | 750 (≈ 2220 µM) | 100 | Dose-dependent effect | Dose-dependent effect | 40.5 | Dose-dependent effect | 40 | 25 (≈ 73.9 µM) | inhibition at 100 µg/mL [21]: 100%; inhibition (INH) [22]: 10.9%; inhibition at 100 µg/mL [23]: 100%; inhibition (INH) [24]: 37.5%; inhibition (INH) [25]: 61%
